# According to ChEMBL document CHEMBL5303300, “EUbOPEN Chemogenomics Library - Multiplex” (2023):
# Several values for one entry are separate records, joined by “and”; a condition that tells them apart may be missing. Equal entries are not always repeated.
# Assays:
# U2OS = test: Multiplex assay against U2OS; type: toxicity, cell-based; details: human, number of replicates 2
# In short: (§1)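 On a CQ1 microscope at 37°C and 5% CO2, live cells were imaged after compound addition. They had been stained at seeding with Hoechst33342, BioTracker Green Microtubule Cytoskeleton Dye, MitoTracker Red and Annexin V Alexa Fluor 680. CellPathfinder machine-learning gating assigned cells to Hoechst high-intensity objects or normal cells, normal cells to healthy, pyknosed or fragmented nuclei, and pyknosed cells to mitotic or apoptotic. Tubulin, mitochondrial-mass and membrane-permeability phenotypes are per cents of healthy-nucleus cells.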
# HEK-293T = test: Multiplex assay against HEK293T; type: toxicity, cell-based; details: human, number of replicates 2; in short: as §1
# [1] = 12 h, 1 µM, compound concentration 1 uM
# [2] = 12 h, 10 µM, compound concentration 10 uM
# [3] = 24 h, 1 µM, compound concentration 1 uM
# [4] = 24 h, 10 µM, compound concentration 10 uM
# [5] = 48 h, 1 µM, compound concentration 1 uM
# [6] = 48 h, 10 µM, compound concentration 10 uM
smiles,measurement,setting,value
CC(=O)N(CCN(C)C)c1ccc(N/C(=C2\C(=O)Nc3cc(Cl)ccc32)c2ccccc2)cn1,Population Apoptotic (%),U2OS; [1],72% and 71%
same,Population Healthy Nuclei (%),U2OS; [1],84% and 68%
same,Population Hoechst High Intensity Objects (%),U2OS; [1],0% and 1%
same,Population Membrane Permeable-Phenotype (%),U2OS; [1],1% and 10%
same,Population Mitochondria Different-Phenotype (%),U2OS; [1],0% and 2%
same,Population Mitotic Cells (%),U2OS; [1],27% and 28%
same,Population Normal (%),U2OS; [1],100% and 98%
same,Population Pyknosed Nuclei (%),U2OS; [1],11% and 12%
same,Population Tubulin-Different-Phenotype (%),U2OS; [1],52% and 23%
same,Population Apoptotic (%),U2OS; [2],64% and 80%
same,Population Fragmented Nuclei (%),U2OS; [2],11% and 8%
same,Population Healthy Nuclei (%),U2OS; [2],54% and 60%
same,Population Hoechst High Intensity Objects (%),U2OS; [2],0% and 1%
same,Population Membrane Permeable-Phenotype (%),U2OS; [2],13% and 19%
same,Population Mitochondria Different-Phenotype (%),U2OS; [2],86% and 59%
same,Population Mitotic Cells (%),U2OS; [2],35% and 19%
same,Population Normal (%),U2OS; [2],100% and 98%
same,Population Pyknosed Nuclei (%),U2OS; [2],33% and 30%
same,Population Tubulin-Different-Phenotype (%),U2OS; [2],86% and 71%
same,Population Apoptotic (%),U2OS; [3],72% and 40%
same,Population Fragmented Nuclei (%),U2OS; [3],3% and 11%
same,Population Healthy Nuclei (%),U2OS; [3],85% and 79%
same,Population Hoechst High Intensity Objects (%),U2OS; [3],0% and 1%
same,Population Membrane Permeable-Phenotype (%),U2OS; [3],2% and 4%
same,Population Mitochondria Different-Phenotype (%),U2OS; [3],0%
same,Population Mitotic Cells (%),U2OS; [3],27% and 60%
same,Population Normal (%),U2OS; [3],100% and 98%
same,Population Pyknosed Nuclei (%),U2OS; [3],10% and 9%
same,Population Tubulin-Different-Phenotype (%),U2OS; [3],59% and 33%
same,Population Apoptotic (%),U2OS; [4],93% and 88%
same,Population Fragmented Nuclei (%),U2OS; [4],10% and 16%
same,Population Healthy Nuclei (%),U2OS; [4],31% and 23%
same,Population Hoechst High Intensity Objects (%),U2OS; [4],3% and 4%
same,Population Membrane Permeable-Phenotype (%),U2OS; [4],61% and 50%
same,Population Mitochondria Different-Phenotype (%),U2OS; [4],76% and 90%
same,Population Mitotic Cells (%),U2OS; [4],6% and 11%
same,Population Normal (%),U2OS; [4],96% and 95%
same,Population Pyknosed Nuclei (%),U2OS; [4],57% and 60%
same,Population Tubulin-Different-Phenotype (%),U2OS; [4],87% and 90%
same,Population Apoptotic (%),U2OS; [5],82% and 88%
same,Population Fragmented Nuclei (%),U2OS; [5],3% and 13%
same,Population Healthy Nuclei (%),U2OS; [5],86% and 66%
same,Population Hoechst High Intensity Objects (%),U2OS; [5],0%
same,Population Membrane Permeable-Phenotype (%),U2OS; [5],2% and 10%
same,Population Mitochondria Different-Phenotype (%),U2OS; [5],1% and 5%
same,Population Mitotic Cells (%),U2OS; [5],18% and 11%
same,Population Normal (%),U2OS; [5],99% and 100%
same,Population Pyknosed Nuclei (%),U2OS; [5],9% and 19%
same,Population Tubulin-Different-Phenotype (%),U2OS; [5],67% and 47%
same,Population Apoptotic (%),U2OS; [6],92% and 100%
same,Population Fragmented Nuclei (%),U2OS; [6],26% and 38%
same,Population Healthy Nuclei (%),U2OS; [6],11% and 2%
same,Population Hoechst High Intensity Objects (%),U2OS; [6],3% and 2%
same,Population Membrane Permeable-Phenotype (%),U2OS; [6],52% and 100%
same,Population Mitochondria Different-Phenotype (%),U2OS; [6],48% and 100%
same,Population Mitotic Cells (%),U2OS; [6],7% and 0%
same,Population Normal (%),U2OS; [6],96% and 98%
same,Population Pyknosed Nuclei (%),U2OS; [6],61% and 59%
same,Population Tubulin-Different-Phenotype (%),U2OS; [6],100%
same,Population Apoptotic (%),HEK-293T; [1],32% and 41%
same,Population Fragmented Nuclei (%),HEK-293T; [1],2%
same,Population Healthy Nuclei (%),HEK-293T; [1],84% and 85%
same,Population Hoechst High Intensity Objects (%),HEK-293T; [1],5%
same,Population Membrane Permeable-Phenotype (%),HEK-293T; [1],2% and 3%
same,Population Mitochondria Different-Phenotype (%),HEK-293T; [1],23% and 26%
same,Population Mitotic Cells (%),HEK-293T; [1],67% and 58%
same,Population Normal (%),HEK-293T; [1],94%
same,Population Pyknosed Nuclei (%),HEK-293T; [1],12%
same,Population Tubulin-Different-Phenotype (%),HEK-293T; [1],65% and 70%
same,Total Cell Count,HEK-293T; [1],666 and 654
same,Population Apoptotic (%),HEK-293T; [2],64% and 79%
same,Population Fragmented Nuclei (%),HEK-293T; [2],3% and 4%
same,Population Healthy Nuclei (%),HEK-293T; [2],77% and 71%
same,Population Hoechst High Intensity Objects (%),HEK-293T; [2],14% and 17%
same,Population Membrane Permeable-Phenotype (%),HEK-293T; [2],1% and 3%
same,Population Mitochondria Different-Phenotype (%),HEK-293T; [2],93% and 91%
same,Population Mitotic Cells (%),HEK-293T; [2],35% and 20%
same,Population Normal (%),HEK-293T; [2],85% and 82%
same,Population Pyknosed Nuclei (%),HEK-293T; [2],19% and 24%
same,Population Tubulin-Different-Phenotype (%),HEK-293T; [2],90% and 92%
same,Total Cell Count,HEK-293T; [2],227 and 197
same,Population Apoptotic (%),HEK-293T; [3],28%
same,Population Fragmented Nuclei (%),HEK-293T; [3],1% and 4%
same,Population Healthy Nuclei (%),HEK-293T; [3],89% and 87%
same,Population Hoechst High Intensity Objects (%),HEK-293T; [3],6% and 7%
same,Population Membrane Permeable-Phenotype (%),HEK-293T; [3],1% and 3%
same,Population Mitochondria Different-Phenotype (%),HEK-293T; [3],12% and 10%
same,Population Mitotic Cells (%),HEK-293T; [3],71%
same,Population Normal (%),HEK-293T; [3],93% and 92%
same,Population Pyknosed Nuclei (%),HEK-293T; [3],9% and 8%
same,Population Tubulin-Different-Phenotype (%),HEK-293T; [3],51% and 49%
same,Total Cell Count,HEK-293T; [3],869 and 891
same,Population Apoptotic (%),HEK-293T; [4],87% and 94%
same,Population Fragmented Nuclei (%),HEK-293T; [4],6% and 4%
same,Population Healthy Nuclei (%),HEK-293T; [4],80% and 83%
